In experiment [1] the target is Hepatocyte growth factor receptor (Homo sapiens, UniProt P08581). Kind of experiment: Inhibition of GST-tagged human c-MET preincubated for 20 mins followed by [33P]-ATP addition and measured after 2 hrs by Hot-Spot kinase assay.
For experiment [2], the system named is EBC-1. The experiment is described as follows: Antiproliferative activity against human EBC1 cells at 1 uM after 72 hrs by Cell Titer-Glo assay. The experiment is classed as functional. The procedure, abridged:
(§1)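 Cell Titer-Glo viability assay. Exponentially growing cells were plated at 4000 per well in RPMI-1640 with 10% FPS and incubated 12 h at 37 °C in 5% CO2. Compound was then added at the indicated final concentrations and cells were held 72 h at 37 °C in 5% CO2. CTG reagent was applied for 10 min at room temperature. Inhibition % = (1 − Vsample/Vvehicle control) × 100.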
In general terms: Cellular ATP, detected with luciferase, serves as a proxy for viable cell number.

Experiment [3] deals with MKN-45. The experiment is described as follows: Antiproliferative activity against human MKN45 cells at 5 uM after 72 hrs by Cell Titer-Glo assay. The experiment is classed as functional. The procedure, abridged:
as §1

The subject of experiment [4] is MKN-45. Kind of experiment: Antiproliferative activity against human MKN45 cells at 1 uM after 72 hrs by Cell Titer-Glo assay. The class given is functional. The gist of the method:
as §1

A further experiment deals with SNU-5. Kind of experiment: Antiproliferative activity against human SNU5 cells at 5 uM after 72 hrs by Cell Titer-Glo assay. The experiment is classed as functional. The gist of the method: as §1
Experiment [5] relates to EBC-1. The experiment is described as follows: Antiproliferative activity against human EBC1 cells at 5 uM after 72 hrs by Cell Titer-Glo assay. The class given is functional. The gist of the method: as §1
For experiment [6], the system named is EBC-1. The experiment is described as follows: Antiproliferative activity against human EBC1 cells after 72 hrs by Cell Titer-Glo assay. The experiment is classed as functional, cell-based. The conditions noted are these: EBC-1, 72 h. The gist of the method: as §1

The record followed here is ChEMBL document CHEMBL4229371, “Discovery of [1,2,4]triazolo[3,4-b][1,3,4]thiadiazole derivatives as novel, potent and selective c-Met kinase inhibitors: Synthesis, SAR study, and biological activity” (Eur J Med Chem, 2018).

pIC50: −log10 of the molar value. Where only a bound is given, the exact number is not on record here.

For orientation: pIC50 means −log10 of the IC50, conventionally taken in molar units. A high value points to a low IC50.

Chain of Hepatocyte growth factor receptor (P08581 whole entry): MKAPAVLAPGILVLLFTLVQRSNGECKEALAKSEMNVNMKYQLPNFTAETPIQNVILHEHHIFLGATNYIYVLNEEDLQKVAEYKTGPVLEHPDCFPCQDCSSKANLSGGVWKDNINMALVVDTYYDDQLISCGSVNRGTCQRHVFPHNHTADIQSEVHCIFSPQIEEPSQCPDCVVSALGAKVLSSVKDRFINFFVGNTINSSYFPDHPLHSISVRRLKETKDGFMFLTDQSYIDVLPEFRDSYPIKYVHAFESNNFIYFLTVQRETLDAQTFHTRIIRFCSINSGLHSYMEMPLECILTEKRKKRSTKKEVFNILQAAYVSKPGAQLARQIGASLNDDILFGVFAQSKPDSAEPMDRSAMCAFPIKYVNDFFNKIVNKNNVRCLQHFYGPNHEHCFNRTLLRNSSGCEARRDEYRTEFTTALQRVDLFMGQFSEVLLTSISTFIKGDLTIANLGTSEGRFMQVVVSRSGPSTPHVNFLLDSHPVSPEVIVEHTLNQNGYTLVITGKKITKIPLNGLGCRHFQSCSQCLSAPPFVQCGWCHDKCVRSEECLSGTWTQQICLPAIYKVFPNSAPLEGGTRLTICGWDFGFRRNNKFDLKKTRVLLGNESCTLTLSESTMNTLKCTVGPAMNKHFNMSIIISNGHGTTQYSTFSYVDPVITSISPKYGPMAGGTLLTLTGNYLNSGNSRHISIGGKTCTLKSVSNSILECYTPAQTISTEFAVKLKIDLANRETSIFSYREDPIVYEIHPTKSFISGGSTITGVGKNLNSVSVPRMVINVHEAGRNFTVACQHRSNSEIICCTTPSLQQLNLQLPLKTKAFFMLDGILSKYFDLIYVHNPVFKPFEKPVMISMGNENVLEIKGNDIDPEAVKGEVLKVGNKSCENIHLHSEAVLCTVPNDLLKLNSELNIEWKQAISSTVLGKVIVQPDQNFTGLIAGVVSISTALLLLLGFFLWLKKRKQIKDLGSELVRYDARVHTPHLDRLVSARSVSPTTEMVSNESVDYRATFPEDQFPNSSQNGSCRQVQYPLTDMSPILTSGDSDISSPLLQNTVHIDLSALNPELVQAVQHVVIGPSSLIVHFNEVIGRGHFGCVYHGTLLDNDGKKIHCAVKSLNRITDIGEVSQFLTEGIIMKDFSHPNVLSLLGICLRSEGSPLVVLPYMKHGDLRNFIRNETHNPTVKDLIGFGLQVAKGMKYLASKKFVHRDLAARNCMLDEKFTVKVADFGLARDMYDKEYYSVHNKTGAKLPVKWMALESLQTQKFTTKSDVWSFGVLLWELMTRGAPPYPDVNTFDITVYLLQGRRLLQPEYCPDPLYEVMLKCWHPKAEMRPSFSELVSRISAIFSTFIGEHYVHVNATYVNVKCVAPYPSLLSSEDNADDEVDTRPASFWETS

`O=C(Oc1ccc(Cc2nnc3sc(-c4cc5ccccc5[nH]4)nn23)cc1)c1cc2ccccc2[nH]1` had a pIC50 in experiment [1] below 5.00.
Turning to `CN(C)C(=O)COc1ccc(Cc2nnc3sc(-c4cnn(C)c4)nn23)cc1`, in experiment [1], the pIC50 was below 5.00.
`COc1ccc2c(OCc3nnc4sc(-c5ccc(F)cc5)nn34)ccnc2c1`: the Activity is on record as 89.4% with EBC-1 [2]; 71% in the experiment with MKN-45 [3]; 68.5% in the experiment on MKN-45 [4]; 65.8% in the experiment with SNU-5; 83.1% with EBC-1 [5]. The negative-log IC50 (pIC50) with EBC-1 [6] was 6.73.
For the molecule `COc1ccc(-c2nn3c(COc4ccnc5cc(OC)ccc45)nnc3s2)cc1`, the Activity with EBC-1 [2] is listed as 89.1%; in the experiment with MKN-45 [3], 72%; in the experiment on MKN-45 [4], 76.4%; in the experiment on SNU-5, 74.5%; in the experiment with EBC-1 [5], 85.2%. The same molecule gave a pIC50 in the experiment on EBC-1 [6] of 6.79.
For `COc1cccc(-c2nn3c(COc4ccnc5cc(OC)ccc45)nnc3s2)c1`, the Activity was determined as 91.5% in the experiment on EBC-1 [2]; 66.6% in the experiment with MKN-45 [3]; 37.8% with MKN-45 [4]; 65.7% with SNU-5; 85.4% in the experiment with EBC-1 [5]. Further, the pIC50 with EBC-1 [6] was 6.33.
As to `COc1ccc2c(OCc3nnc4sc(-c5cc6cc(F)ccc6[nH]5)nn34)ccnc2c1`, the figures for the Activity in the experiment with MKN-45 [3], in the experiment on SNU-5 and in the experiment on EBC-1 [5] were 47.7%, 54.4% and 42.3%, respectively.
On to `CNC(=O)COc1ccc(Cc2nnc3sc(-c4cnn(C)c4)nn23)cc1`, for which, in experiment [1], the pIC50 was below 5.00.
Take `COc1ccc2c(OCc3nnc4sc(-c5ccncc5)nn34)ccnc2c1`: the Activity in the experiment with EBC-1 [2] is on record as 91.6%; with MKN-45 [3], 73%; in the experiment on MKN-45 [4], 73.8%; in the experiment on SNU-5, 65.7%; in the experiment with EBC-1 [5], 83.7%. In the experiment on EBC-1 [6], this molecule had a pIC50 of 6.54.
Regarding `COc1ccc2c(OCc3nnc4sc(-c5cc6ccccc6n5C)nn34)ccnc2c1`, the Activity in the experiment on EBC-1 [2] was found to be 91.6%; in the experiment on MKN-45 [3] it was 74.1%; in the experiment with MKN-45 [4], 60.8%; with SNU-5, 67.7%; in the experiment with EBC-1 [5], 87%. In addition, the pIC50 in the experiment on EBC-1 [6] is 6.51.
Regarding `COc1ccc2c(OCc3nnc4sc(-c5ccc[nH]5)nn34)ccnc2c1`, the Activity stood at 80.5% in the experiment on EBC-1 [2]; 76.8% in the experiment on MKN-45 [3]; 79.3% in the experiment with MKN-45 [4]; 72.4% with SNU-5; 83.7% in the experiment with EBC-1 [5]. The pIC50 in the experiment with EBC-1 [6] is 6.83.
On to `COc1ccc2c(OCc3nnc4sc(-c5cccc(F)c5)nn34)ccnc2c1`, for which the Activity in the experiment with EBC-1 [2] is 86.7%; in the experiment on MKN-45 [3] it was 71.3%; with MKN-45 [4], 13.2%; in the experiment on SNU-5 it was 66.3%; in the experiment with EBC-1 [5], 81.4%. In the experiment with EBC-1 [6], the negative-log IC50 (pIC50) is 6.30.
On to `COc1ccc(Cc2nnc3sc(-c4cc5ccccc5[nH]4)nn23)cc1`, for which the pIC50 in experiment [1] is 7.10; with EBC-1 [6], 6.97. Further, the Activity is 86.5% with EBC-1 [2]; 76.3% with MKN-45 [3]; 78.1% in the experiment on MKN-45 [4]; 70.2% with SNU-5; 87.3% with EBC-1 [5].
Molecule `Cn1cc(-c2nn3c(Cc4ccc(OCCN5CCOCC5)cc4)nnc3s2)cn1` gave a negative-log IC50 (pIC50) in experiment [1] below 5.00.
For the molecule `COc1ccc2c(OCc3nnc4sc(-c5ccn(C6CCCC6)c5)nn34)ccnc2c1`, the Activity worked out at 41.3% with EBC-1 [2], 47.6% in the experiment with MKN-45 [3], 42% in the experiment with SNU-5 and 72.1% in the experiment with EBC-1 [5].
In the case of `COc1ccc2c(OCc3nnc4sc(-c5cc[nH]c5)nn34)ccnc2c1`, the Activity was determined as 90.6% with EBC-1 [2]; 70.5% in the experiment with MKN-45 [3]; 71.1% in the experiment on MKN-45 [4]; 71.5% in the experiment on SNU-5; 85.9% in the experiment with EBC-1 [5]. The pIC50 in the experiment with EBC-1 [6] is 6.45.
For the molecule `COc1ccc2c(OCc3nnc4sc(-c5cccn5C)nn34)ccnc2c1`, the Activity is recorded as 7.4% in the experiment on EBC-1 [2], 28.1% with MKN-45 [3], 14.5% with SNU-5 and 86.3% in the experiment with EBC-1 [5].
As for `COCCn1ccc(-c2nn3c(COc4ccnc5cc(OC)ccc45)nnc3s2)c1`, the Activity is reported as 89% in the experiment with EBC-1 [2]; 73% with MKN-45 [3]; 71.1% in the experiment on MKN-45 [4]; 46.1% in the experiment on SNU-5; 78.6% in the experiment with EBC-1 [5]. In the experiment with EBC-1 [6], this molecule gave a pIC50 of 6.48.
For `COc1ccc2[nH]c(-c3nn4c(COc5ccnc6cc(OC)ccc56)nnc4s3)cc2c1`, the Activity was 82.2% in the experiment with EBC-1 [2]; 61.2% in the experiment on MKN-45 [3]; 75.3% in the experiment with MKN-45 [4]; 60% in the experiment with SNU-5; 84% in the experiment with EBC-1 [5]. Further, the pIC50 in the experiment with EBC-1 [6] is 7.07.
`C[C@@H](Oc1cc(-c2cnn(C3CCNCC3)c2)cnc1N)c1c(Cl)ccc(F)c1Cl` [CRIZOTINIB]: the Activity in the experiment with EBC-1 [2] is listed as 93.1%; in the experiment on MKN-45 [3], 77.7%; in the experiment with MKN-45 [4], 82.6%; in the experiment with SNU-5, 80%; in the experiment with EBC-1 [5], 94.4%. The molecule further had a pIC50 in the experiment on EBC-1 [6] of 7.41.
For the molecule `COc1ccc2c(OCc3nnc4sc(-c5cc(F)c(F)c(F)c5)nn34)ccnc2c1`, the Activity in the experiment with EBC-1 [2] was determined as 89.3%; in the experiment with MKN-45 [3], 29.8%; in the experiment with SNU-5 it was 44.7%; in the experiment on EBC-1 [5], 84.5%. For the same molecule, the pIC50 in the experiment on EBC-1 [6] was 6.39.
In the case of `Cn1cc(C(=O)Oc2ccc(Cc3nnc4sc(-c5cnn(C)c5)nn34)cc2)cn1`, the negative-log IC50 (pIC50) in experiment [1] was below 5.00.
As to `COc1ccc2c(OCc3nnc4sc(-c5ccn(CC6CC6)c5)nn34)ccnc2c1`, the Activity in the experiment on EBC-1 [2] came to 87.2%; in the experiment on MKN-45 [3] it was 66.6%; with MKN-45 [4] it was 41.1%; in the experiment on SNU-5, 52.2%; in the experiment on EBC-1 [5], 75.9%. The molecule also gave a pIC50 in the experiment on EBC-1 [6] of 6.45.
